# Assay results gathered from unrelated publications.
# Protocols differ between the studies behind these lines.
# PIK3CG: Phosphatidylinositol 4,5-bisphosphate 3-kinase catalytic subunit gamma isoform (PIK3CG, Homo sapiens, UniProt P48736)
# Inositol-tetrakisphosphate 1-kinase: Inositol-tetrakisphosphate 1-kinase (Homo sapiens, UniProt Q13572)
# PTGS2: Prostaglandin G/H synthase 2 (PTGS2, Homo sapiens, UniProt P35354)
SMILES,target,assay,conditions,IC50 [nM]
C=C(F)C(=O)N1CCN(c2nc(OC[C@@H]3CCCN3C)nc3c2CCN(c2cccc4cccc(Cl)c24)C3)C[C@@H]1CC#N,"GTPase NRas (NRAS, Homo sapiens, UniProt P01111, C181S/C186S/G12C)","enzyme activity, inhibitor",,747
CN(C)C(=O)c1cc2cnc(Nc3ccc(-c4cccc5c(=O)cc(N6CCNCC6)oc45)cc3)nc2n1C1CCCC1,PIK3CG,"enzyme activity, inhibitor, radiometric",,> 10000
CC(C)NC(=O)COc1cccc(-c2nc(Nc3ccc4[nH]ncc4c3)c3ccccc3n2)c1,"UDP-glucuronosyltransferase 1A1 (UGT1A1, Homo sapiens, UniProt P22309)","enzyme activity, inhibitor",,60.9
CN(C)C(=O)c1cc2cnc(Nc3ccc4c(=O)cc(N5CCOCC5)oc4c3)nc2n1C1CCCC1,PIK3CG,"enzyme activity, inhibitor, radiometric",,461
Nc1ncnc2c1ncn2[C@@H]1O[C@H](CO)[C@@H](O)[C@@H]1F,Inositol-tetrakisphosphate 1-kinase,"enzyme activity, inhibitor, ADP detection",,3700
CN(C)C(=O)c1cc2cnc(Nc3ccc4c(=O)cc(N5CCNCC5)oc4c3)nc2n1C1CCCC1,PIK3CG,"enzyme activity, inhibitor, radiometric",,6930
NS(=O)(=O)c1ccc(-n2nc(C(=O)NN=Cc3ccccc3O)cc2-c2ccccc2)cc1,PTGS2,"enzyme activity, inhibitor",,1550
COc1cc(N=C2C(=O)N(Cc3ccccc3)c3ccccc32)cc(OC)c1,PIK3CG,"enzyme activity, inhibitor, ADP detection",,1.94
CN(C)C(=O)c1cc2cnc(Nc3cc(C(=O)O)cc(-c4ccc5c(=O)cc(N6CCOCC6)oc5c4)c3)nc2n1C1CCCC1,PIK3CG,"enzyme activity, inhibitor, radiometric",,17300
COc1cc(C=NNC(=O)c2cc(-c3ccccc3)n(-c3ccc(S(N)(=O)=O)cc3)n2)cc(OC)c1OC,PTGS2,"enzyme activity, inhibitor",,2690
Cc1cccc(N=C2C(=O)N(Cc3ccc(Br)cc3)c3ccccc32)c1,PIK3CG,"enzyme activity, inhibitor, ADP detection",,9.8
COc1ccc(C=NNC(=O)c2cc(-c3ccccc3)n(-c3ccc(S(N)(=O)=O)cc3)n2)cc1OC,PTGS2,"enzyme activity, inhibitor",,4610
Nc1ncnc2c1ncn2C1CCCC1,Inositol-tetrakisphosphate 1-kinase,"enzyme activity, inhibitor",,26
Cc1cccc(N=C2C(=O)N(Cc3cccc(Cl)c3)c3ccccc32)c1,PIK3CG,"enzyme activity, inhibitor, ADP detection",,0.96
O=C(CCNC(=O)CNC(=O)CC(c1ccccc1)(c1ccccc1)c1ccccc1)NC[C@@H]1CCCN(Cc2ccc(F)nc2)C1,"Muscarinic acetylcholine receptor M3 (CHRM3, Homo sapiens, UniProt P20309)","ligand displacement, radioligand",cell membranes,8200
CC(C)c1cccc(C(C)C)c1N=C1C(=O)N(Cc2ccc(Br)cc2)c2ccccc21,PIK3CG,"enzyme activity, inhibitor, ADP detection",,4.06
COc1ccc(-c2cc(=O)c3ccc(Nc4ncc5cc(C(=O)N(C)C)n(C6CCCC6)c5n4)cc3o2)cc1,PIK3CG,"enzyme activity, inhibitor, radiometric",,6030
O=C1C(=Nc2ccc(Cl)cc2)c2ccccc2N1Cc1ccc([N+](=O)[O-])cc1,PIK3CG,"enzyme activity, inhibitor, ADP detection",,1.2
Nc1ncnc2c1cnn2C1CCCCC1,Inositol-tetrakisphosphate 1-kinase,"enzyme activity, inhibitor",,3200
O=C(CCc1ccc(Cl)cc1)N1C(=O)C(=Nc2ccc(Cl)cc2Br)c2ccccc21,PIK3CG,"enzyme activity, inhibitor, ADP detection",,9.65
CN(C)C(=O)c1cc2cnc(Nc3cccc(-c4cccc5c(=O)cc(N6CCOCC6)oc45)c3)nc2n1C1CCCC1,PIK3CG,"enzyme activity, inhibitor, radiometric",,6040
c1ccc(COc2[nH]cnc3ncnc2-3)cc1,Inositol-tetrakisphosphate 1-kinase,"enzyme activity, inhibitor, ADP detection",,2900
CCc1ccc(N=C2C(=O)N(Cc3ccccc3)c3ccccc32)cc1,PIK3CG,"enzyme activity, inhibitor, ADP detection",,2.09
